Source: ChEMBL document CHEMBL1154265, “Alkaloids from the leaves of Daphniphyllum subverticillatum” (J Nat Prod, 2009)
Active and inactive are the calls of the source. The rule behind the calls is not given here.

Columns and labels:
HL-60 = test: Cytotoxicity against human HL60 cells after 72 hrs by MTT assay; format: functional, cell-based
Summary of the method: (§1)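 MTT read-out on HL-60 and P-388 cells, run to earlier published protocols, with pseudolaric acid B as the positive control; IC50 values reported.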

P388 = test: Cytotoxicity against mouse P388 cells after 72 hrs by MTT assay; format: functional, cell-based; summary of the method: as §1
A549 = test: Cytotoxicity against human A549 cells after 72 hrs by sulforhodamine B assay; format: functional, cell-based
Summary of the method: (§2)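 SRB staining on A-549, BEL-7402 and HMEC (human microvascular endothelial) cells, run to earlier published protocols, with pseudolaric acid B as the positive control; IC50 values reported.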

Bel-7402 = test: Cytotoxicity against human Bel7402 cells after 72 hrs by sulforhodamine B assay; format: functional, cell-based; summary of the method: as §2
HMEC = test: Cytotoxicity against human HMEC cells after 72 hrs by sulforhodamine B assay; format: cell-based; conditions: for Activity: human, hmec; summary of the method: as §2

| Structure (SMILES) | Activity (HL-60) | Activity (P388) | Activity (A549) | Activity (Bel-7402) | Activity (HMEC) | IC50 (HL-60; HL-60, 72 h) | IC50 (P388; P388, 72 h) | IC50 (Bel-7402; Bel-7402, 72 h) | IC50 (HMEC; Homo sapiens, HMEC) |
| --- | --- | --- | --- | --- | --- | --- | --- | --- | --- |
| CC[C@@]1(O)CC[C@@]2(CO1)[C@H]1CCC3=C4[C@H](C[C@@H]3O)[C@H](C(=O)OC)C[C@@]42CN(C)C1 | inactive | inactive | inactive | inactive | Non-toxic | – | – | – | – |
| CC(C)[C@H]1CC[C@@]2(C)[C@@H]3C[C@@H](O)[C@]45CCC[C@H]4[C@@]2(CCC(=O)[C@]2(C)CO[C@]4(C)CCC2O4)[C@@H]1N5C3 [HYDROXYCODAPHNIPHYLLINE] | inactive | inactive | inactive | inactive | Non-toxic | – | – | – | – |
| COC(=O)[C@@H]1C[C@@]23C(=O)[C@@H]4C[C@H]5N(C[C@@H](CCC6=C2[C@@H]1CC6)[C@]53COC(C)=O)C[C@H]4C [SUBDAPHNIDINE A] | inactive | inactive | inactive | inactive | Non-toxic | – | – | – | – |
| CC(=O)O[C@@H]1CC[C@@]2(C)O[C@@H](O)[C@@]1(C)C2CC[C@@]12[C@@H]3NC4C(CC[C@@]45CCC[C@H]51)[C@]2(C)CC[C@@H]3C(C)C (stereo not given in full) [DAPHNILONGERIDINE] | – | – | inactive | – | – | 9.5 µM | 2.4 µM | 9.7 µM | 2.7 µM |
| COC(=O)CC[C@]12C3=CCC[C@@H]3CC[C@@H]3C=N[C@@H]1[C@@H](C(C)C)CC[C@@]32C [DAPHNEZOMINE L METHYL ESTER] | inactive | inactive | inactive | inactive | Non-toxic | – | – | – | – |
